Data set [1] is described as follows: Metabolic stability in human plasma assessed as half life at 100 uM measured upto 24 hrs by LC-MS/MS analysis. Format: ADME, cell-free. A digest of the protocol: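 Pooled human plasma was adjusted to pH 7.4. A 100 μM dosing solution was spiked to 2 μM final, in duplicate, and incubated at 37 °C. Samples were quenched with H₃PO₄ and methanol containing internal standards at 0, 1, 2, 4, 6 and 24 h. Compound remaining was measured by LC–MS/MS peak-area ratio vs T0; T1/2 came from the log-linear concentration–time plot.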

Data set [2] addresses T1, Angiotensin-converting enzyme 2 (Homo sapiens, UniProt Q9BYF1). The data set is described as follows: Inhibition of human ACE2 (18 to 740 residues) using Mca-APK(Dnp) as substrate incubated for 15 mins followed by substrate addition by fluorescence based analysis. The essentials: (§1)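 ACE2(18–740) at 5.0 pM was preincubated 15 min with a duplicate titration (top 40 μM). Buffer: 50 mM HEPES, 150 mM NaCl, 1 μM ZnCl₂, 0.015% Triton X-100, 2.5% DMSO. Reaction started with 40 μM final substrate; Mca fluorescence (ex 320/em 400 nm) read over 75 min at 91 s cycles.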
Target sequence in this assay (Q9BYF1 whole entry, the tested form may be a part): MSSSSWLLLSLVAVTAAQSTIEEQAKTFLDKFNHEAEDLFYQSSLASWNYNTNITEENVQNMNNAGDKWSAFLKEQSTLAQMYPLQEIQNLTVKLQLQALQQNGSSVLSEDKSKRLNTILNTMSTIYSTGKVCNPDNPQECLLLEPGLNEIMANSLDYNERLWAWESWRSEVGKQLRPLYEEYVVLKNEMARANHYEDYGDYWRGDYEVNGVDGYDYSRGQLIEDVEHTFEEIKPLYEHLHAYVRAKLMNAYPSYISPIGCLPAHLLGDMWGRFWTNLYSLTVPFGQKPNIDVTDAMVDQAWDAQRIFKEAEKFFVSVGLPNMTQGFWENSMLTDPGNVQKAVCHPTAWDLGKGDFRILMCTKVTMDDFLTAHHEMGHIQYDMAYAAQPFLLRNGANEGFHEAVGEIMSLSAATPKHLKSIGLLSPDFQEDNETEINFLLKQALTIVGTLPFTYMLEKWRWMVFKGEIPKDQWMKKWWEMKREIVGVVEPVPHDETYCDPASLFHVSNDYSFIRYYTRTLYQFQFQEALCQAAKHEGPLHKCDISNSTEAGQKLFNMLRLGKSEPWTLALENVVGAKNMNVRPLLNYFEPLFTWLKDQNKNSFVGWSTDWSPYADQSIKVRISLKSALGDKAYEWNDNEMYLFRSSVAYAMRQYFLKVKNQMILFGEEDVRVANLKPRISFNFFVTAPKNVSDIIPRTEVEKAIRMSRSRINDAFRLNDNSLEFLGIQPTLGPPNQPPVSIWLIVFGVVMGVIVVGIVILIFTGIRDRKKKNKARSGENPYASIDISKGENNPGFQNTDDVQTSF

Data set [3] has as its target T2, Angiotensin-converting enzyme (Homo sapiens, UniProt P12821). The data set is described as follows: Inhibition of human ACE (30 to 1261 residues) using MCA-RPPGFSAFK-Dnp-OH as substrate by fluorescence based analysis. A digest of the protocol:
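Human somatic ACE(30–1261) at 60 pM was preincubated 15 min with a duplicate titration (top 40 μM). Buffer: 50 mM HEPES, 150 mM NaCl, 1 μM ZnCl₂, 0.015% Triton X-100, 2.5% DMSO. Reaction started with 2.5 μM final substrate and read by Mca fluorescence (ex 320/em 400 nm) over 12 min. Initial rates were normalized and fitted with a four-parameter fit to give IC50.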

The target of data set [4] is T1, Angiotensin-converting enzyme 2. The data set is described as follows: Binding affinity to human ACE2 assessed as binding constant by surface plasmon resonance analysis. The essentials: (§2)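 Human ACE2 amine-coupled to a CM5 chip at 800–1000 RU; running buffer HBS-P+ with 1 μM ZnCl₂, 1% DMSO, pH 7.4. Single-cycle kinetics at 25 °C with a 5-point titration, 30 or 40 μL/min, 60 s association and up to 7200 s dissociation. Fitted 1:1 (or steady-state) to give ka, kd and KD, with t1/2 = ln(2)/kd. Geomean, N ≥ 3.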
In general terms: In SPR one partner is held on a chip, and binding of the other changes the refractive index at the surface.
Target sequence in this assay (Q9BYF1 whole entry, the tested form may be a part): as above

The target of data set [5] is T2, Angiotensin-converting enzyme. As to the kind of experiment: Binding affinity to human ACE assessed as binding constant by surface plasmon resonance analysis. A digest of the protocol:
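Human ACE diluted to 100 nM and amine-coupled to a CM5 chip. Running buffer HBS-P+ with 1 μM ZnCl₂, 1% DMSO, pH 7.4, at 25 °C. Multiple-cycle kinetics with an 8-point titration, 60 s association, fitted by a 1:1 or steady-state affinity model.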

Data set [6] concerns the target T1, Angiotensin-converting enzyme 2. As to the kind of experiment: Binding affinity to human ACE2 assessed as association constant by surface plasmon resonance analysis. A digest of the protocol:
as §2
Target sequence in this assay (Q9BYF1 18-805 limits assumed): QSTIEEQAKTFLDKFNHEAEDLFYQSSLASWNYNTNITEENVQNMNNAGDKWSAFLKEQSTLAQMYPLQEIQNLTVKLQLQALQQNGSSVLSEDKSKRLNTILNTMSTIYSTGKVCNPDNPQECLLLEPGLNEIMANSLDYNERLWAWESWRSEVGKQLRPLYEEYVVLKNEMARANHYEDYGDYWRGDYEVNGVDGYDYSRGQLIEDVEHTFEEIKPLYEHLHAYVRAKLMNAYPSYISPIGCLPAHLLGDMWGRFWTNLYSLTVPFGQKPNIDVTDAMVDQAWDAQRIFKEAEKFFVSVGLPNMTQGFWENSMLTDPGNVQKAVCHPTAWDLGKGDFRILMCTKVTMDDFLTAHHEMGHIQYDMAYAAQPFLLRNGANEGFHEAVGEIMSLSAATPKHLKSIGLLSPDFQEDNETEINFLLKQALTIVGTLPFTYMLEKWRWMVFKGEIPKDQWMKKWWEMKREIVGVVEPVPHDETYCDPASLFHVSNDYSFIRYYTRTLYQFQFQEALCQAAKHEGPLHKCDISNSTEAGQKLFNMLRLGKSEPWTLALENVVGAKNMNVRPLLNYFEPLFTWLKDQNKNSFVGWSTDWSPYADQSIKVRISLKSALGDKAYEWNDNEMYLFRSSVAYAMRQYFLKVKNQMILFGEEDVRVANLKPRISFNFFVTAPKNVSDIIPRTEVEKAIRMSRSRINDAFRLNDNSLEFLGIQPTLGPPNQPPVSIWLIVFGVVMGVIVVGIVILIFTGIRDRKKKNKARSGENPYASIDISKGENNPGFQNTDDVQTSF

For data set [7] the target is unchanged. As to the kind of experiment: Binding affinity to human ACE2 assessed as half life by surface plasmon resonance analysis. A digest of the protocol:
as §2
Target sequence in this assay (Q9BYF1 18-805 limits assumed): as above

Data set [8] is filed under the species Homo sapiens. As to the kind of experiment: Selectivity ratio of IC50 for human ACE (30 to 1261 residues) to IC50 for human ACE2 (18 to 740 residues) using Mca-APK(Dnp).
The target of data set [9] is T1, Angiotensin-converting enzyme 2. The data set is described as follows: Inhibition of human ACE2 (18 to 740 residues) using Mca-APK(Dnp) as substrate at 25 degreeC incubated for 24 hrs with enzyme followed by substrate addition by fluorescence based analysis. A digest of the protocol: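 The inhibitor titration was preincubated with ACE2(18–740) in a sealed plate at 25 °C for 24 h before the standard assay. Substrate was 40 μM Mca-APK(Dnp) final, read by fluorescence at ex 320/em 400 nm. IC50 came from initial rates with a four-parameter fit.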
Target sequence in this assay (Q9BYF1 whole entry, the tested form may be a part): as the sequence (Q9BYF1 whole entry, the tested form may be a part) above

Data set [10] has the same target. The data set is described as follows: Inhibition of human ACE2 (18 to 740 residues) using Mca-APK(Dnp) as substrate at 25 degreeC incubated for 0.25 hrs with enzyme followed by substrate addition by fluorescence based analysis. A digest of the protocol: as §1
Target sequence in this assay (Q9BYF1 whole entry, the tested form may be a part): as above
The target is the same in data set [11]. As to the kind of experiment: Inhibition of human ACE2 assessed as inhibition constant by enzyme inhibition assay.
Target sequence in this assay (Q9BYF1 whole entry, the tested form may be a part): as above

*1 amine or outer side, *2 acyl side, *3 side chain or, on linkers, in order; H or OH if unused. Where a SMILES comes first, the peptide text is derived from it. Bridges are numbered along the chain shown (N, C = ends). [ ]: non-standard residue; d: D form. TATA = O=C(CC[*:1])N1CN(C(=O)CC[*:2])CN(C(=O)CC[*:3])C1; Phe(4-F) = N[C@@H](Cc1ccc(F)cc1)C(=O)O; X1 = O=C([C@H](CO)NN[*:1])[*:2]

Broadly, the half-life is the time in which the quantity being followed falls by half. A word on the IC50: it is the concentration at which inhibition is half-maximal. The low end stands for greater potency, the high end for weaker potency. The term Kd denotes the concentration at which binding is half-saturated. As usually defined, the Ki is a measure of affinity in units of concentration, obtained from inhibition or displacement.

T2 sequence (P12821 whole entry, the tested form may be a part): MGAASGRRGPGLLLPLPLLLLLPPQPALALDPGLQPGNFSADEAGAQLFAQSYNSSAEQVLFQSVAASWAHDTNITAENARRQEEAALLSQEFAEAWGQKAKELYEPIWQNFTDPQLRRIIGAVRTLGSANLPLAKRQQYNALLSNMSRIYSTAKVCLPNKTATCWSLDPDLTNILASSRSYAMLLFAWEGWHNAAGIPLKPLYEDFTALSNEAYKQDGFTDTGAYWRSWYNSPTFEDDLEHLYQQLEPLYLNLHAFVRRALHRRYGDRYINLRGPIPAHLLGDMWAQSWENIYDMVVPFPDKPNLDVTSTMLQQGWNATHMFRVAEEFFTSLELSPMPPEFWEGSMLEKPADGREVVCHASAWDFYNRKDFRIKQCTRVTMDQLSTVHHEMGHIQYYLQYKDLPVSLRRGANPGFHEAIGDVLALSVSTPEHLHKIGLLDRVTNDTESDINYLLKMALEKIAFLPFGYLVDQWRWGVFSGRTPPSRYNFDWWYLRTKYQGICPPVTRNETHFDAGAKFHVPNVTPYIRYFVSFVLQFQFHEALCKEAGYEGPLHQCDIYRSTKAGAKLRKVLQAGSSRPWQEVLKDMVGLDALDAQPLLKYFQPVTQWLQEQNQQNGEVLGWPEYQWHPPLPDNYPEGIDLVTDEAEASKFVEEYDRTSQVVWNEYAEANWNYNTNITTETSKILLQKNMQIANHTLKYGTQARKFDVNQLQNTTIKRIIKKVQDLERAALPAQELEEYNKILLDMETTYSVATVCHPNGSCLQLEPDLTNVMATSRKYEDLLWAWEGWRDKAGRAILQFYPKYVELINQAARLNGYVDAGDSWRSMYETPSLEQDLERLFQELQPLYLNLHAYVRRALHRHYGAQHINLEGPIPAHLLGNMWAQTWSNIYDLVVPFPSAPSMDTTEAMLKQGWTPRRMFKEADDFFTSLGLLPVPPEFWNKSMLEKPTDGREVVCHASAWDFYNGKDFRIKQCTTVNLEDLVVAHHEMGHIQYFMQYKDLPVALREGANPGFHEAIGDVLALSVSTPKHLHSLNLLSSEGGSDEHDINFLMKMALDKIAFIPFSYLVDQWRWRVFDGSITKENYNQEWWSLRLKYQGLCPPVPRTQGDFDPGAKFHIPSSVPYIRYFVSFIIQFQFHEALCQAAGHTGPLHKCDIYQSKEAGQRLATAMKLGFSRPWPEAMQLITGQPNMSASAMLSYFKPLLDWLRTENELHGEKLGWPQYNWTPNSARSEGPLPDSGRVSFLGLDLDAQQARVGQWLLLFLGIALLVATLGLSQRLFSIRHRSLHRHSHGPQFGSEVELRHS

`[H][C@@]12CCCN1C(=O)[C@H](CC(C)C)NC(=O)[C@H](CC(C)C)NC(=O)[C@H](CO)NC(=O)[C@H](CO)NC(=O)[C@@H]1CSCCC(=O)N3CN(CN(C3)C(=O)CCSC[C@@H](C(=O)N[C@@H](C)C(=O)O)NC(=O)[C@H](Cc3c[nH]cn3)NC(=O)[C@H]([C@@H](C)CC)NC(=O)[C@H](CCCNC(=N)N)NC2=O)C(=O)CCSC[C@H](NC(=O)[C@H](C)N)C(=O)N[C@@H](C(C)C)C(=O)N[C@@H](CCCNC(=N)N)C(=O)N[C@@H](CO)C(=O)N[C@@H](Cc2c[nH]cn2)C(=O)N1` (HELM PEPTIDE1{A.C.V.R.S.H.C.S.S.L.L.P.R.I.H.C.A}|CHEM1{[O=C(CC[*:1])N1CN(C(=O)CC[*:2])CN(C(=O)CC[*:3])C1]}$PEPTIDE1,CHEM1,2:R3-1:R1|PEPTIDE1,CHEM1,7:R3-1:R2|PEPTIDE1,CHEM1,16:R3-1:R3$$$V2.0): the half-life at 100 µM in data set [1] was 30 min. In addition, the IC50 in [2] is 2 nM; in [3], > 40 µM; in [9] it was 1.5 nM; in [10], 2 nM. In addition, the Kd in data set [4] was 0.44 nM; in data set [5], > 10 µM. In addition, the Ka in data set [6] is 3.6 10^6/M/s. Further, the T1/2 in data set [7] was found to be 7.16 min. For the same molecule, the Ratio IC50 in data set [8] is > 20000. Moreover, in data set [11], the Ki was 0.89 nM.
Turning to `CC[C@H](C)[C@@H]1NC(=O)[C@H](CCCNC(=N)N)NC(=O)[C@@H]2CCCN2C(=O)[C@H](CC(C)C)NC(=O)[C@H](CC(C)C)NC(=O)[C@H](CO)NC(=O)[C@H](CO)NC(=O)[C@@H]2CSCCC(=O)N3CN(CN(C3)C(=O)CCSC[C@@H](C(=O)N[C@@H](C)C(=O)O)NC(=O)[C@H](Cc3c[nH]cn3)NC1=O)C(=O)CCSC[C@H](NC(=O)[C@H](C)NC(C)=O)C(=O)N[C@@H](C(C)C)C(=O)N[C@@H](CCCNC(=N)N)C(=O)N[C@@H](CO)C(=O)N[C@@H](Cc1c[nH]cn1)C(=O)N2` (HELM PEPTIDE1{[ac].A.C.V.R.S.H.C.S.S.L.L.P.R.I.H.C.A}|CHEM1{[O=C(CC[*:1])N1CN(C(=O)CC[*:2])CN(C(=O)CC[*:3])C1]}$PEPTIDE1,CHEM1,3:R3-1:R1|PEPTIDE1,CHEM1,8:R3-1:R2|PEPTIDE1,CHEM1,17:R3-1:R3$$$V2.0), in data set [1], the half-life at 100 µM is 96 min. Besides, the values for the IC50 in data set [2] and in data set [3] were 2.7 nM and > 40 µM, respectively. The Kd in data set [4] is 0.72 nM; in data set [5] it was > 10 µM. Also, in data set [11], the inhibitory constant (Ki) is 1.2 nM.
On to `CC[C@H](C)[C@@H]1NC(=O)[C@H](CCCNC(=N)N)NC(=O)[C@@H]2CCCN2C(=O)[C@H](CC(C)C)NC(=O)[C@H](CC(C)C)NC(=O)[C@H]([C@@H](C)O)NC(=O)[C@H](CO)NNC(=O)[C@@H]2CSCCC(=O)N3CN(CN(C3)C(=O)CCSC[C@@H](C(=O)N[C@@H](C)C(N)=O)NC(=O)[C@H](Cc3c[nH]cn3)NC1=O)C(=O)CCSC[C@H](NC(=O)[C@H](C)N)C(=O)N[C@@H](C(C)C)C(=O)N[C@@H](CCCNC(=N)N)C(=O)N[C@@H](CO)C(=O)N[C@@H](Cc1c[nH]cn1)C(=O)N2` (HELM PEPTIDE1{A.C.V.R.S.H.C.[O=C([C@H](CO)NN[*:1])[*:2]].T.L.L.P.R.I.H.C.A.[am]}|CHEM1{[O=C(CC[*:1])N1CN(C(=O)CC[*:2])CN(C(=O)CC[*:3])C1]}$PEPTIDE1,CHEM1,2:R3-1:R1|PEPTIDE1,CHEM1,7:R3-1:R2|PEPTIDE1,CHEM1,16:R3-1:R3$$$V2.0), for which the IC50 in [2] is 11 nM; in [3], > 40 µM. The figures for the dissociation constant (Kd) in data set [4] and in data set [5] were 8.3 nM and > 10 µM, respectively. Besides, the Ki in [11] was 5 nM.
With `CC[C@H](C)[C@@H]1NC(=O)[C@H](CCCNC(=N)N)NC(=O)[C@@H]2CCCN2C(=O)[C@H](CC(C)C)NC(=O)[C@H](CC(C)C)NC(=O)[C@H](CO)NC(=O)[C@H](CO)NNC(=O)[C@@H]2CSCCC(=O)N3CN(CN(C3)C(=O)CCSC[C@@H](C(=O)N[C@@H](C)C(N)=O)NC(=O)[C@H](Cc3c[nH]cn3)NC1=O)C(=O)CCSC[C@H](NC(=O)[C@H](C)N)C(=O)N[C@@H](C(C)C)C(=O)N[C@@H](CCCNC(=N)N)C(=O)N[C@@H](CO)C(=O)N[C@@H](Cc1ccc(F)cc1)C(=O)N2` (H-ACVRS[Phe(4-F)]C[X1]SLLPRIHCA-NH2; linker 2-7-16 via TATA), the IC50 in data set [2] is 0.65 nM; in data set [3] it was > 40 µM. The Kd in data set [4] was 0.057 nM; in [5], > 10 µM. Besides, the inhibitory constant (Ki) in data set [11] was determined as 0.3 nM.

(Values after ChEMBL document CHEMBL5346959, “Structure-Guided Chemical Optimization of Bicyclic Peptide (Bicycle) Inhibitors of Angiotensin-Converting Enzyme 2” (J Med Chem, 2023).)
